For data set [1], the system named is Human alphaherpesvirus 1. The data set is described as follows: Antiviral activity against HSV1 KOS ATCC VR1493 infected in African green monkey Vero cells assessed as reduction in EGFP-positive cells at 10 uM treated at 2 hrs post infection measured 24 hrs post infection by flow cytometric analysis relative to control. The class given is functional. The method, boiled down:
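Vero cells infected with EGFP-expressing HSV-1 at MOI 1, then given medium with 10 μM test agent (DMSO vehicle) at 2 hpi. Percentage of EGFP+ cells read by flow cytometry at 24 hpi against untreated infected cultures. Mean of three independent experiments, SD.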

In data set [2] the test system is Human alphaherpesvirus 1. Put plainly: Antiviral activity against HSV1 KOS ATCC VR1493 infected in African green monkey Vero cells assessed as reduction in virus yield at 10 uM treated at 2 hrs post infection measured 48 hrs post infection by flow cytometric analysis relative to control. The format is functional, organism-based.
The test system of data set [3] is Human alphaherpesvirus 1. Put plainly: Antiviral activity against HSV1 KOS ATCC VR1493 infected in human iPSC cells assessed as reduction in EGFP-positive cells at 10 uM treated at 2 hrs post infection measured 24 hrs post infection by flow cytometric analysis relative to control. The class given is functional. The method in brief: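 Human iPSC-derived neurons infected with engineered EGFP HSV-1 at MOI 0.3 and treated with 10 μM at 2 hpi (DMSO vehicle). Percentage of EGFP+ cells measured by flow cytometry at 24 hpi relative to untreated infected cultures. Average of three independent experiments, SD.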

Data set [4] concerns Human alphaherpesvirus 1. The data set is described as follows: Antiviral activity against HSV1 KOS ATCC VR1493 infected in human iPSC cells assessed as reduction in virus yield at 10 uM treated at 2 hrs post infection measured 48 hrs post infection by flow cytometric analysis relative to control. The format is functional, organism-based.
Data set [5] has as its system Human alphaherpesvirus 1. Put plainly: Antiviral activity against HSV1 KOS ATCC VR1493 infected in human iPSC cells assessed as viral DNA replication at 10 uM measured 24 hrs post infection by FISH analysis. The format is functional, organism-based. The method in brief: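 HSV-1-infected iPSC-neurons (MOI 0.3), treated with 10 μM at 2 hpi. Fluorescent in situ hybridisation with HSV-1 DNA probe to detect viral DNA replication at 24 hpi.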

The test system of data set [6] is Human alphaherpesvirus 1. The data set is described as follows: Antiviral activity against HSV1 KOS ATCC VR1493 infected in human iPSC cells assessed as reduction in viral DNA copy at 10 uM measured 24 hrs post infection by RT-qPCR analysis relative to control. The class given is functional. The method, boiled down:
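iPSC-neurons infected with HSV-1 (MOI 0.3) and treated with 10 μM at 2 hpi. DNA extracted at 24 hpi. Viral DNA copy number measured by qPCR relative to infected untreated cells.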

For data set [7], the system named is Human alphaherpesvirus 1. Put plainly: Antiviral activity against HSV1 KOS ATCC VR1493 infected in human iPSC cells assessed as reduction in expression of ICP4 gene at 10 uM measured 24 hrs post infection by RT-qPCR analysis. The class given is functional, organism-based. The method in brief:
(§1)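 iPSC-neurons infected with HSV-1 (MOI 0.3) and treated with 10 μM at 2 hpi. RT-qPCR of ICP4 and viral DNA polymerase transcripts at 24 hpi.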

The subject of data set [8] is Human alphaherpesvirus 1. Put plainly: Antiviral activity against HSV1 KOS ATCC VR1493 infected in human iPSC cells assessed as reduction in expression of DNA polymerase gene at 10 uM measured 24 hrs post infection by RT-qPCR analysis. The class given is functional, organism-based. The method in brief:
as §1

Data set [9] is described as follows: Cytotoxicity against human iPSC cells assessed as cell viability at 0.1 to 50 uM after 24 to 48 hrs by live/dead fixable viability dye-based flow cytometric analysis. The method in brief:
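Viability of iPSC-neurons exposed to test agent over 100 nM to 50 μM.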

Data set [10] has as its system Human alphaherpesvirus 3. The data set is described as follows: Antiviral activity against VZV infected in human ARPE19 cells at 10 uM treated at 2 hrs post infection measured 48 hrs post infection by luciferase assay relative to control. The format is functional. The method, boiled down: (§2)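 ARPE-19 retinal pigment epithelial cells infected with VZV carrying luciferase under the late ORF9 promoter at 1000 PFU/well. Compound added 2 hpi. Luciferase counts per second read at 48 hpi.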

In data set [11] the test system is Human alphaherpesvirus 3. The data set is described as follows: Antiviral activity against VZV infected in human ARPE19 cells treated at 2 hrs post infection measured 48 hrs post infection by luciferase assay. The class given is functional, organism-based. As to conditions: Human alphaherpesvirus 3, ARPE-19. The method in brief:
as §2

Data set [12] in a line: Cytotoxicity against human ARPE19 cells assessed as cell viability at 0.1 to 50 uM after 24 to 48 hrs by live/dead fixable viability dye-based flow cytometric analysis. The settings on record: arpe-19, 50 µM.
The subject of data set [13] is Human alphaherpesvirus 1. Put plainly: Induction of sodium butyrate-induced reactivation of HSV1 KOS ATCC VR1493 infected in human iPSC cells assessed as increase in EGFP-positive cells at 10 uM measured after 5 days of withdrawal by flow cytometric analysis relative to 5BVdU/IFN-alpha-treated cells. The class given is functional.
The test system of data set [14] is Human alphaherpesvirus 1. The data set is described as follows: Induction of sodium butyrate-induced reactivation of HSV1 KOS ATCC VR1493 infected in human iPSC cells assessed as increase in EGFP-positive cells at 10 uM measured after 5 days of withdrawal in presence of IFN-alpha by flow cytometric analysis relative to 5BVdU/[…]-treated cells. The format is functional.

Data set [15] deals with Human alphaherpesvirus 1. The data set is described as follows: Induction of sodium butyrate-induced reactivation of HSV1 KOS ATCC VR1493 infected in human iPSC cells assessed as decrease in EGFP MFI at 10 uM measured after 5 days of withdrawal relative to 5BVdU/IFN-alpha-treated cells. The format is functional.
Data set [16] relates to Human alphaherpesvirus 1. The data set is described as follows: Induction of sodium butyrate-induced reactivation of HSV1 KOS ATCC VR1493 infected in human iPSC cells assessed as decrease in EGFP MFI at 10 uM measured after 5 days of withdrawal in presence of IFN-alpha relative to 5BVdU/IFN-alpha-treated cells. The class given is functional.
In data set [17] the test system is Human alphaherpesvirus 1. The data set is described as follows: Induction of sodium butyrate-induced reactivation of HSV1 KOS ATCC VR1493 infected in human iPSC cells assessed as reduction in EGFP/RFP-positive cells at 10 uM measured after 5 days of withdrawal by flow cytometric analysis relative to 5BVdU/[…]-treated cells. The format is functional, organism-based.

Data set [18] has as its system Human alphaherpesvirus 1. Put plainly: Induction of sodium butyrate-induced reactivation of HSV1 KOS ATCC VR1493 infected in human iPSC cells assessed as reduction in EGFP/RFP-positive cells at 10 uM measured after 5 days of withdrawal in presence of IFN-alpha by flow cytometric analysis relative to 5BVdU/[…]-treated cells. The format is functional, organism-based.

In data set [19] the test system is Human alphaherpesvirus 1. Put plainly: Induction of sodium butyrate-induced reactivation of HSV1 KOS ATCC VR1493 infected in human iPSC cells assessed as decrease in EGFP/RFP MFI at 10 uM measured after 5 days of withdrawal relative to 5BVdU/IFN-alpha-treated cells. The class given is functional, organism-based.
For data set [20], the system named is Human alphaherpesvirus 1. The data set is described as follows: Induction of sodium butyrate-induced reactivation of HSV1 KOS ATCC VR1493 infected in human iPSC cells assessed as decrease in EGFP/RFP MFI at 10 uM measured after 5 days of withdrawal in presence of IFN-alpha relative to 5BVdU/IFN-alpha-treated cells. The format is functional, organism-based.

The subject of data set [21] is Human alphaherpesvirus 1. The data set is described as follows: Antiviral activity against HSV1 KOS ATCC VR1493 infected in human iPSC cells assessed as reduction in expression of ICP4 at 10 uM measured 24 hrs post infection by western blot analysis. The class given is functional, organism-based.
The subject of data set [22] is Human alphaherpesvirus 1. Put plainly: Antiviral activity against HSV1 KOS ATCC VR1493 infected in human iPSC-derived neurons assessed as reduction in EGFP-positive cells treated at 2 hrs post infection measured 24 hrs post infection by flow cytometric analysis. As to conditions: Human alphaherpesvirus 1, KOS ATCC VR1493, iPSC-derived neurons.
The subject of data set [23] is Human alphaherpesvirus 1. The data set is described as follows: Antiviral activity against HSV1 KOS ATCC VR1493 infected in African green monkey Vero cells assessed as viral titre at 50 uM treated at 2 hrs post infection measured 48 hrs post infection by […] relative to control. The class given is functional.
Data set [24] deals with Human alphaherpesvirus 1. The data set is described as follows: Antiviral activity against HSV1 KOS ATCC VR1493 infected in human iPSC cells assessed as viral DNA replication at 50 uM measured 24 hrs post infection by FISH analysis. The class given is functional, organism-based. The method in brief: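 iPSC-derived neurons were infected with engineered HSV-1 at MOI 0.3 and given drug 2 hpi. Viral DNA replication was scored by fluorescent in situ hybridization with an HSV-1 DNA probe, counting hybridizing signals.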

For data set [25], the system named is Human alphaherpesvirus 1. The data set is described as follows: Antiviral activity against HSV1 KOS ATCC VR1493 infected in human iPSC cells assessed as reduction in expression of ICP4 gene at 50 uM measured 24 hrs post infection by RT-qPCR analysis. The format is functional, organism-based. The method in brief:
(§3)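 Human iPSC-derived neurons were infected with engineered HSV-1 at MOI 0.3 and treated 2 hpi (DMSO vehicle). RNA was taken 24 hpi, and viral ICP4 and viral DNA polymerase transcripts were quantified by RT-qPCR relative to infected untreated cells.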

For data set [26], the system named is Human alphaherpesvirus 1. Put plainly: Antiviral activity against HSV1 KOS ATCC VR1493 infected in human iPSC cells assessed as reduction in expression of DNA polymerase gene at 50 uM measured 24 hrs post infection by RT-qPCR analysis. The format is functional, organism-based. The method in brief: as §3
Data set [27] concerns Human alphaherpesvirus 1. Put plainly: Antiviral activity against HSV1 KOS ATCC VR1493 infected in human iPSC cells assessed as reduction in expression of ICP4 at 50 uM measured 24 hrs post infection by western blot analysis. The format is functional, organism-based.

The source made the active and inactive calls. No cut-off for these calls is given here. Where only a bound is given, the exact number is not on record here.

With `O=C1N[C@H]2[C@H](O)[C@H](O)[C@@H](O)C[C@@H]2c2cc3c(cc21)OCO3`, the “fold change (FC)” value in data set [1] is reported as 19.6; in data set [3], 28; in data set [6], above 1800; in data set [10] it was 220; in [13] it was 2.9; in data set [14], 2.1. The “fold change (FC)” value in [15] turned out to be 1.6; in data set [16], 2.5. Moreover, the outcome in data set [2], in data set [4], in [5], in data set [7], in data set [8] and in data set [17] was Active. Also, the outcome in data set [18], in data set [19], in data set [20] and in data set [21] was Active. Also, the Activity result in [9] and in data set [12] was “Non-toxic” each time. For the same compound, the EC50 is 0.15 µM in data set [11] and 0.1 µM in [22].
Take `Nc1nc2c(ncn2COCCO)c(=O)[nH]1` [ACYCLOVIR]: the figures for the Activity in data set [23], in data set [9] and in data set [12] were 33.3 PFU/ml, “Non-toxic” and “Non-toxic”, respectively. For the same compound, the result in data set [24], in [25], in [26] and in data set [27] was Active. In data set [22], the EC50 was determined as 0.07 µM.
With `O=C1N[C@H]2[C@H](O)[C@H](O)[C@@H](O)[C@H](O)[C@@H]2c2cc3c(c(O)c21)OCO3` [PANCRATISTATIN], the “fold change (FC)” value in data set [1] is recorded as 8.3; in [3] it was 62. The result in data set [2], in data set [4] and in data set [5] was Active.
On to `COC(=O)N[C@H]1C(=O)C[C@@H](O)C[C@@H]1c1ccc2c(c1)OCO2`, for which the result in data set [1], in data set [2] and in [5] was inactive.
Turning to `O=C1N[C@@H]2C(=C[C@H](O)[C@@H](O)[C@H]2O)c2cc3c(c(O)c21)OCO3` [NARCICLASINE], the “fold change (FC)” value in data set [1] worked out at 10.6; in data set [3], 69. Moreover, the outcome in data set [2], in [4] and in data set [5] was Active.
As for `O=C1N[C@H]2[C@H](O)[C@@H](O)[C@@H](O)C[C@@H]2c2cc3c(cc21)OCO3`, the result in [1], in [2] and in data set [5] was inactive.
As for `O=C1N[C@H]2[C@H](O)C[C@@H](O)C[C@@H]2c2cc3c(cc21)OCO3`, the result in [1], in data set [2] and in [5] was inactive.

Source of the values: ChEMBL document CHEMBL3774324, “iPSC Neuronal Assay Identifies Amaryllidaceae Pharmacophore with Multiple Effects against Herpesvirus Infections” (ACS Med Chem Lett, 2016).
